Shown are actives, neighbours in structure and some others; about 2.6% of the full set was active somewhere.
KCC2 mod – KCC2 cotransporter modulators, thallium flux, primary screen, cell-based, HEK293 KCC2, FluoZin-2 fluorescence, MLSMR | B-score of Tl+ flux slope (higher = more flux/activation; lower = inhibition) at 10 µM | 190,000 compounds, 2.2% hits | KCC2 cells, thallium flux FluoZin-2 fluorescence;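 active = thallium flux slope and its plate-corrected score both differing from the plate sample mean at a set confidence after two filtering rounds, in either direction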;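 also: slope of fluorescence scaled to starting intensity during 10 to 20 s after thallium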
CHT allo act – CHT positive allosteric modulators, primary screen, cell-based, membrane potential dye, choline EC20. High affinity choline transporter 1 (Homo sapiens), Q9GZV3. CHT-expressing cells; stronger effect = higher value; LV-AA mutant CHT in HEK293 cells. B-score at 10 µM. 310,000 compounds, 0.49% hits. AID 488977, 2010;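 active = initial fluorescence not abnormally high and integrated response B-score, plate-corrected, over 3 SD above library mean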
CHT inh – inhibitors of human choline transporter CHT; CHT-expressing cells, membrane potential dye, choline response; stronger effect = lower value; B-score at 10 µM; 310,000 compounds, 0.86% hits;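 active = B-score over 3 SD under the library average, and starting fluorescence ratio not unusually high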;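 also: choline stimulus applied at its EC90 after an EC20 pre-addition; B-score computed on integrated fluorescence ratio after choline addition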
Rad51 HR inh – human RAD51 strand exchange inhibitors, primary screen, biochemical, fluorescence | 200,000 compounds, 0.085% hits | hRad51 DNA strand exchange, fluorescence dequenching | inhibition, % at 10 µM;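 active = inhibition above 40% at the single screening dose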;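 also: 0% = DMSO control wells and 100% = blanks with heterologous ssDNA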
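Test system: preformed human Rad51 ssDNA filaments; also added: Donor/quencher-labelled 47-bp dsDNA substrate; doses: 10 µM final, single point; times: 37 °C 15-min filament assembly, 30-min compound preincubation, 15-min exchange; detection: FRET fluorescence dequenching, excitation 485 nm, emission 520 nm; read-out basis: Fluorescence-based percent inhibition, control- and blank-normalised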
KCC2 secondary – KCC2 modulators in sodium-free buffer, confirmation, cell-based, HEK293 KCC2, thallium flux, secondary assay. FluoZin2 fluorescence; stronger effect = higher value. normalised thallium flux (F/F0 slope) at 10 µM. shares compounds with KCC2 mod. 3,700 compounds, 15% hits;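 active = thallium flux slope above the same plate's solvent-only control mean plus 3 SD; inconclusive = the two replicate wells disagree; inactive = no significant difference from solvent-only control wells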
KCC2 bumet counter – thallium flux persisting under bumetanide in KCC2 cells, confirmation, counter-screen for KCC2 modulator project, cell-based, HEK293 KCC2, FluoZin2, secondary assay 3; HEK293-KCC2 + bumetanide/ouabain; stronger effect = higher value; 3,700 compounds, 49% hits; shares compounds with KCC2 mod; normalized thallium flux at 10 µM;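 active = thallium entry rate above the same plate's blocked-transporter control wells by more than 3 SD; inconclusive = the two repeat wells disagree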;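 also: raw slope of fluorescence over initial fluorescence between 10 and 20 s after thallium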
KCC2 sec2 – KCC2 modulators without ouabain present, confirmation, cell-based, HEK293 KCC2, thallium flux, FluoZin2, secondary assay 2 | shares compounds with KCC2 mod | thallium flux FluoZin2 fluorescence; actives lie on both sides; F/F0 rise rate, 10–20 s post-thallium | normalized thallium flux at 10 µM | 3,700 compounds, 23% hits | AID 1715, 2009;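 active = thallium flux slope more than 3 SD above or below the plate's solvent-only control mean, mostly below; inconclusive = the two repeat wells disagreed; inactive = no significant shift from solvent-only controls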;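 also: raw slope with 0.1% DMSO as baseline and bumetanide as block control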
HEK293 Tl flux – thallium flux modulation in parental HEK cells, confirmation, counter-screen for KCC2 modulator project, cell-based, counterscreen 1. shares compounds with KCC2 mod. thallium flux rate (normalised fluorescence) at 10 µM. HEK293 parental cells, thallium flux FluoZin2, ouabain; baseline-ratio fluorescence slope, 10–20 s after thallium. 3,700 compounds, 46% hits;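 active = thallium flux rate significantly above the same plate's solvent-only control wells, beyond their mean plus 3 SD; inconclusive = the two replicate wells gave conflicting results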
KCC2 ouabain – KCC2 inhibitors and activators, ouabain retest, confirmation, HEK-KCC2 cells. raw Tl+ flux slope (below DMSO = inhibition, above = activation) at 10 µM. 3,700 compounds, 48% hits. HEK293-KCC2, thallium flux FluoZin2 fluorescence; bidirectional: low = inhibitor, high = activator. shares compounds with KCC2 mod. AID 1717, 2009;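 active = thallium flux slope beyond 3 SD from same-plate DMSO control mean in most replicates, usually higher, sometimes lower; inconclusive = repeat tests gave conflicting results; inactive = no significant difference from controls in most replicates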;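 also: slope of initial-normalized fluorescence between seconds 10 and 20 after thallium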
HEK293 Tl flux2 – native HEK Tl+ uptake effects, second counter-screen – HEK cells, counterscreen 2, counter-screen for KCC2 modulator project, confirmation | shares compounds with KCC2 mod | HEK293 parental, thallium flux FluoZin-2 fluorescence slope | thallium flux slope at 10 µM | 3,700 compounds, 33% hits | AID 1718, 2009;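 active = thallium flux slope above the same plate's solvent-control mean plus 3 SD in both duplicate wells; inconclusive = duplicate wells that disagreed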;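 also: run without ouabain in cells lacking the KCC2 cotransporter; slope of fluorescence scaled to its starting value between 10 and 20 s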
An asterisk follows results filed as active; i = inactive; ? = inconclusive; nt = not tested or not shown.

SMILES	KCC2 mod	CHT allo act	CHT inh	Rad51 HR inh	KCC2 secondary	KCC2 bumet counter	KCC2 sec2	HEK293 Tl flux	KCC2 ouabain	HEK293 Tl flux2
CCCCCN(C(=O)CCC(=O)OCc1ccc(C(C)C)cc1)c1c(N)n(CCCC)c(=O)[nH]c1=O	nt	i	i	nt	nt	nt	nt	nt	nt	nt
COc1ccccc1CNC(=O)C1CCC(CNS(=O)(=O)c2cccc3cccnc23)CC1 (stereo not drawn)	nt	i	i	nt	nt	nt	nt	nt	nt	nt
O=C(CSc1nnc(-c2ccco2)n1Cc1ccccc1)NCc1ccccc1	-0.07	i	i	0	nt	nt	nt	nt	nt	nt
COc1cc(-n2nc(C)c3c2OC(N)=C(C#N)C3c2ccccc2)c(Cl)c(Br)c1O (stereo not drawn)	-2.6*	i	-10*	-7	0.0063	0.0028*	0.027*	0.0059*	0.014*	?
COC(=O)c1ccc(NC(=S)NC2CCCCC2)cc1	nt	i	i	2	nt	nt	nt	nt	nt	nt
O=C(C[n+]1ccccc1)c1ccc(-c2ccccc2)cc1	-4.6*	i	i	5	0.015	0.0047	0.022*	0.0078	0.014	0.011
O=[N+]([O-])c1ccc(/C=N/NC(=S)Nc2ccccc2C(F)(F)F)o1	21*	i	i	1	0.0072	0.046*	0.051*	0.027*	0.054*	0.021*
CCN1/C(=C\C(=S)Nc2ccccc2)Sc2ccccc21	-0.44	i	i	-1	nt	nt	nt	nt	nt	nt
CCC1=NN2C(=N)/C(=C\c3cccn3-c3ccc(C)c(C)c3)C(=O)N=C2S1	7*	i	i	6	0.0062	0.048*	0.049*	0.037*	0.042*	0.034*
CCSc1nnc(NC(=O)c2ccc3ccccc3n2)s1	36*	i	i	2	0.032*	0.12*	0.035	0.088*	0.072*	0.018*
O=C(NCCN=C1NS(=O)(=O)c2ccccc21)c1ccc2nccnc2c1	-0.18	i	i	1	nt	nt	nt	nt	nt	nt
Nc1ccc2c(c1)ncn2CCCn1cnc2cc(N)ccc21	nt	i	i	1	0.0075	0.0046	?	0.0075	0.018	0.011
CCc1nc2ccc(C(=O)NCCCN3CCN(c4ccc(F)cc4)CC3)cc2nc1CC	nt	i	i	nt	nt	nt	nt	nt	nt	nt
Cc1ccc(-c2ccc(CCC(=O)O)n2C(C)C)cc1	-4.4*	i	i	-5	0.0092	0.0067	0.029	0.0068	0.021	0.0096
COc1cc2c(cc1OC)C1(CCCCC1)CN(C)C2	1.5	i	i	4	nt	nt	nt	nt	nt	nt
O=C(NC(=S)N1CCCCC1)c1csc([N+](=O)[O-])c1	24*	i	i	9	0.022*	0.032*	0.035	0.017*	?	0.013*
CSc1ncccc1C(=O)N1CCCC(Nc2ccc(C)c(C)c2)C1 (stereo not drawn)	nt	i	i	nt	nt	nt	nt	nt	nt	nt
O=C1N(Cc2cccc(Cl)c2)C[C@@H]2C[C@@H](c3cccc4ncccc34)N3CCC[C@@]123	nt	i	i	-18	0.0098	0.0052	0.036	0.0035	0.019	0.011
OCCNc1nc2ccccc2nc1NCCO	0.47	i	i	-11	nt	nt	nt	nt	nt	nt
CCn1c(O)c(N=NC(=O)c2cccs2)c2ccccc21	8.8*	i	i	6	?	0.029*	0.032	0.013*	0.027*	0.011*
COc1ccc(OCCn2c(=N)n(CCO)c3ccccc32)cc1	0.72	i	i	1	nt	nt	nt	nt	nt	nt
O=C(Nc1nnc(-c2ccc(F)cc2)o1)c1cccc([N+](=O)[O-])c1	48*	i	i	15	0.033*	0.09*	0.044*	?	0.072*	0.023*
O=C(Cn1cnc2c(nnn2-c2ccccc2)c1=O)NCCc1ccccc1	-4.3*	i	i	-1	0.007	0.0051	0.023*	0.0073	0.014*	0.01
O=C(CCNC(=O)c1ccccc1Cl)Nc1ccc2c(c1)OCO2	0.25	i	i	-9	nt	nt	nt	nt	nt	nt
O=C(CCNC(=O)Cn1ccc2ccccc2c1=O)NCCN1CCN(c2cccc(Cl)c2)CC1	4.6*	i	i	5	0.0059	0.0042	0.03	0.0077	0.019	0.01
SMILES	KCC2 mod	CHT allo act	CHT inh	Rad51 HR inh	KCC2 secondary	KCC2 bumet counter	KCC2 sec2	HEK293 Tl flux	KCC2 ouabain	HEK293 Tl flux2
CC(C)N(C(=O)CSc1nc2c([nH]1)c(=O)n(C)c(=O)n2C)c1ccccc1	-3.7*	i	i	4	0.01	0.0064	0.03	0.0078	0.019	0.01
COc1cc(-c2nc(CN3CCN(c4ncccn4)CC3)c(C)o2)ccc1F	-3*	i	i	8	0.0059	0.0043	0.032	?	0.021	?
Cc1ccc(C)c(C(=O)COC(=O)CN2C(=O)C3C4C=CC(C4)C3C2=O)c1 (stereo not drawn)	nt	i	i	nt	nt	nt	nt	nt	nt	nt
Cc1onc(-c2ccccc2)c1C(=O)Nc1ccc(S(=O)(=O)N2CCOCC2)cc1	nt	i	i	nt	nt	nt	nt	nt	nt	nt
CCN1CCN(C(=O)c2ccc3c(=O)n(C4CCCC4)c(=S)[nH]c3c2)CC1	nt	i	i	-2	nt	nt	nt	nt	nt	nt
O=C(NNC(=O)c1cccnc1SCc1cccc([N+](=O)[O-])c1)c1ccc(F)cc1	0.62	i	i	nt	nt	nt	nt	nt	nt	nt
O=C(NC1CCCC1)NS(=O)(=O)c1ccccc1Cl	5.7*	i	i	0	0.0076	0.0059	0.028	0.0066	0.02	0.0094
S=C(Nc1ccccc1)Nc1ccc(Cl)cn1	5.8*	i	i	-7	0.018	0.017*	0.03	0.01*	0.019	0.012

Compound activity: PubChem BioAssay, several laboratories
